Reference: ChEMBL document CHEMBL3580648, “Dimeric Abietane Diterpenoids and Sesquiterpenoid Lactones from Teucrium viscidum” (J Nat Prod, 2015)
Counter-ions that a name gives are not always drawn. One block for each compound: values may come before it.

How the values were obtained:
HeLa = experiment: Cytotoxic activity against human HeLa cells by MTT method; type: functional, cell-based
Procedure, shortened: (§1)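 MTT assay on the cancer cell line. IC50 taken as the concentration that cuts absorbance to 50% of control. Values are means of three independent experiments.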

HCT-116 = experiment: Cytotoxic activity against human HCT116 cells by MTT method; type: functional, cell-based; procedure, shortened: as §1
[1] = Cytotoxic activity against human H460 cells by MTT method; type: functional, cell-based; settings: NCI-H460; procedure, shortened: as §1
HepG2 = experiment: Cytotoxic activity against human HepG2 cells by MTT method; type: functional, cell-based; procedure, shortened: as §1
[2] = Cytotoxic activity against human BGC823 cells by MTT method; type: functional, cell-based; settings: BGC-823; procedure, shortened: as §1
[3] = Inhibition of Saccharomyces cerevisiae alpha-glucosidase pre-incubated for 10 mins at 25 degC before addition of p-nitrophenyl-alpha-D-glucopyranoside substrate by UV absorption based assay
Procedure, shortened: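 Yeast α-glucosidase at 1.0 U/mL in 0.1 M K3PO4 buffer, pH 6.9, mixed with test compound in DMSO. Preincubated 10 min at 25 °C, then started with PNPG (5.0 mM solution in the same buffer). A405 was read at once and again after 5 min at 25 °C. ΔA was compared with a DMSO control to give % inhibition and IC50, as means of three independent experiments.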

IC50 [3]: > 1000 µM
SMILES: CC(C)C1=C[C@]23Oc4c(C(C)C)cc5c(c4O[C@@]2(C(=O)C1=O)C12COC3C[C@H]1C(C)(C)C[C@H](O)C2)C12COC5C[C@H]1C(C)(C)C[C@H](O)C2 (stereo not given in full)
IC50 (HeLa): 5.2 µM
IC50 (HCT-116): 6.3 µM
IC50 [1]: 8.5 µM
IC50 (HepG2): 5.2 µM
IC50 [2]: 4.8 µM

IC50 [3]: > 1000 µM
SMILES: CC(=O)O[C@H]1C[C@@H](O)[C@@]2(C)C[C@@]3(O)OC(=O)C(C)=C3C[C@@H]2[C@H]1C
IC50 (HeLa): > 10 µM
IC50 (HCT-116): > 10 µM
IC50 [1]: > 10 µM
IC50 (HepG2): > 10 µM
IC50 [2]: > 10 µM

IC50 [3]: > 1000 µM
SMILES: CC(=O)O[C@@H]1C[C@H](O)[C@H](C)[C@H]2CC3=C(C)C(=O)O[C@]3(O)C[C@@]21C
IC50 (HeLa): > 10 µM
IC50 (HCT-116): > 10 µM
IC50 [1]: > 10 µM
IC50 (HepG2): > 10 µM
IC50 [2]: > 10 µM

IC50 [3]: > 1000 µM
SMILES: CC1=C2C[C@@H]3[C@@H](C)[C@@H](O)C[C@@H](O)[C@@]3(C)C[C@@]2(O)OC1=O
IC50 (HeLa): > 10 µM
IC50 (HCT-116): > 10 µM
IC50 [1]: > 10 µM
IC50 (HepG2): > 10 µM
IC50 [2]: > 10 µM

IC50 [3]: 568 µM
SMILES: CC1=CC(=O)[C@@H](O)[C@]2(C)C[C@]3(O)OC(=O)C(C)=C3C[C@@H]12
IC50 (HeLa): > 10 µM
IC50 (HCT-116): > 10 µM
IC50 [1]: > 10 µM
IC50 (HepG2): > 10 µM
IC50 [2]: > 10 µM

IC50 [3]: 169 µM
SMILES: C[C@H]1O[C@H](O[C@H]2[C@H](O)[C@@H](O)[C@@H](O[C@H]3[C@H](O)[C@@H](O)C(O)O[C@@H]3CO)O[C@@H]2CO)[C@H](O)[C@@H](O)[C@@H]1N[C@H]1C=C(CO)[C@@H](O)[C@H](O)[C@H]1O (stereo not given in full) [ACARBOSE]

Continued, compound first:

SMILES: CC(C)C1=CC2=C(C(=O)C1=O)[C@]13CO[C@H]2C[C@H]1C(C)(C)C[C@H](O)C3
IC50 (HeLa): > 10 µM
IC50 (HCT-116): 7.3 µM
IC50 [1]: > 10 µM
IC50 (HepG2): > 10 µM
IC50 [2]: > 10 µM
IC50 [3]: > 1000 µM

SMILES: CC(C)c1cc2c(c(O)c1O)[C@]13CO[C@H]2C[C@H]1C(C)(C)C[C@H](O)C3
IC50 (HeLa): > 10 µM
IC50 (HCT-116): > 10 µM
IC50 [1]: > 10 µM
IC50 (HepG2): > 10 µM
IC50 [2]: > 10 µM
IC50 [3]: > 1000 µM

SMILES: CC(C)C1=C[C@@]23Oc4c(C(C)C)cc5c(c4O[C@]2(C(=O)C1=O)C12COC3C[C@H]1C(C)(C)C[C@H](O)C2)C12COC5C[C@H]1C(C)(C)C[C@H](O)C2 (stereo not given in full)
IC50 (HeLa): > 10 µM
IC50 (HCT-116): > 10 µM
IC50 [1]: > 10 µM
IC50 (HepG2): > 10 µM
IC50 [2]: > 10 µM
IC50 [3]: > 1000 µM

SMILES: CC(=O)O[C@@H]1C(=O)C=C(C)[C@@H]2CC3=C(C)C(=O)O[C@@]3(O)C[C@@]12C
IC50 (HeLa): > 10 µM
IC50 (HCT-116): > 10 µM
IC50 [1]: > 10 µM
IC50 (HepG2): > 10 µM
IC50 [2]: > 10 µM
IC50 [3]: > 1000 µM

SMILES: CC(=O)O[C@@H]1C(=O)C=C(C)[C@]2(O)CC3=C(C)C(=O)O[C@@]3(O)C[C@@]12C
IC50 (HeLa): > 10 µM
IC50 (HCT-116): > 10 µM
IC50 [1]: > 10 µM
IC50 (HepG2): > 10 µM
IC50 [2]: > 10 µM
IC50 [3]: 300 µM

SMILES: COc1cccc2c1C(=O)c1c(O)c3c(c(O)c1C2=O)C[C@@](O)(C(=O)CO)C[C@@H]3O[C@H]1C[C@H](N)[C@H](O)[C@H](C)O1 [DOXORUBICIN HYDROCHLORIDE]
IC50 (HeLa): 0.72 µM
IC50 [1]: 0.24 µM
IC50 (HepG2): 0.24 µM
IC50 [2]: 0.76 µM
